Values after ≈ are worked out from the molar mass of the structure shown.

Consider 20 compounds from ChEMBL document CHEMBL1933013, “Synthesis, SAR, and preliminary mechanistic evaluation of novel antiproliferative N⁶,5'-bis-ureido- and 5'-carbamoyl-N⁶-ureidoadenosine derivatives” (Bioorg Med Chem, 2012).

The test system of one assay is L1210. The assay can be described thus: Antiproliferative activity against mouse L1210 cells after 48 hrs. The assay is classed as functional, cell-based. Particulars: L1210, 48 h. In outline: (§1)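 Cells in growth medium grown with variable compound concentrations at 37 °C in humidified CO2-controlled atmosphere; incubation 48 h for L1210 and FM3A, 72 h for CEM, 96 h for HeLa. Cell number counted by Coulter counter; IC50 = concentration inhibiting proliferation by 50%.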

The next assay concerns CCRF-CEM. The assay can be described thus: Antiproliferative activity against human CEM cells after 72 hrs. The assay is classed as cell-based. In outline:
as §1

In another assay the test system is HeLa. Nature of the assay: Antiproliferative activity against human HeLa cells after 96 hrs. The assay is classed as functional, cell-based. In outline: as §1
The subject of another assay is FM3A. Nature of the assay: Antiproliferative activity against mouse FM3A cells after 48 hrs. The format is functional, cell-based. In short, it runs like this: as §1
For assay [1], the target named is Bone morphogenetic protein receptor type-1B (Homo sapiens, UniProt O00238). Nature of the assay: Inhibition of BMPR1B at 10 uM after 1 hr by competitive binding assay. In outline: (§2)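 Single-dose competitive binding at 10 μM against immobilized ATP-site ligands (DiscoveRx): phage-tagged or HEK-293-expressed DNA-tagged kinase with ligand-loaded streptavidin magnetic beads in 20% SeaBlock, 0.17× PBS, 0.05% Tween 20, 6 mM DTT, 1 h room temperature with shaking. Beads washed, eluted with 0.5 μM free ligand for 30 min; bound kinase quantified by qPCR as % binding inhibition.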

For assay [2], the target named is Receptor-type tyrosine-protein kinase FLT3 (Homo sapiens) (UniProt P36888). Nature of the assay: Inhibition of FLT-3 kinase at 10 uM after 1 hr by competitive binding assay. In short, it runs like this:
as §2

Assay [3] addresses Ribosomal protein S6 kinase alpha-1 (Homo sapiens) (UniProt Q15418). Nature of the assay: Inhibition of RPS6KA1 kinase at 10 uM after 1 hr by competitive binding assay. In outline:
as §2

Assay [4] deals with Casein kinase I isoform gamma-2 (Homo sapiens) (UniProt P78368). Nature of the assay: Inhibition of CSNK1G2 at 10 uM after 1 hr by competitive binding assay. In outline: as §2
Assay [5] deals with Inhibitor of nuclear factor kappa-B kinase subunit alpha (Homo sapiens) (UniProt O15111). Nature of the assay: Inhibition of IKKalpha at 10 uM after 1 hr by competitive binding assay. In short, it runs like this: as §2
Assay [6] addresses Tyrosine-protein kinase BTK (Homo sapiens) (UniProt Q06187). The assay can be described thus: Inhibition of BTK at 10 uM after 1 hr by competitive binding assay. In outline: as §2
Assay [7] addresses Serine/threonine-protein kinase PAK 3 (Homo sapiens) (UniProt O75914). Nature of the assay: Inhibition of PAK3 at 10 uM after 1 hr by competitive binding assay. In outline:
as §2

The target in assay [8] is Casein kinase II subunit alpha' (Homo sapiens) (UniProt P19784). The assay can be described thus: Inhibition of CSNK2A2 at 10 uM after 1 hr by competitive binding assay. In outline:
as §2

Assay [9] concerns the target Non-receptor tyrosine-protein kinase TYK2 (Homo sapiens) (UniProt P29597). The assay can be described thus: Inhibition of TYK2 at 10 uM after 1 hr by competitive binding assay. In short, it runs like this: as §2
In assay [10] the target is MAP/microtubule affinity-regulating kinase 3 (Homo sapiens) (UniProt P27448). Nature of the assay: Inhibition of MARK3 at 10 uM after 1 hr by competitive binding assay.

For `CNC(=O)NC[C@H]1O[C@@H](n2cnc3c(NC(=O)Nc4cccc(I)c4)ncnc32)[C@H](O[Si](C)(C)C(C)(C)C)[C@@H]1O[Si](C)(C)C(C)(C)C`, the results for the concentration for half-maximal inhibition (IC50) with L1210, in the assay with CCRF-CEM and with HeLa were 38 µg/mL (≈ 47.7 µM), 182 µg/mL (≈ 228 µM) and 21 µg/mL (≈ 26.4 µM), respectively.
Regarding `CNC(=O)NC[C@H]1O[C@@H](n2cnc3c(NC(=O)Nc4ccc(Cl)cc4)ncnc32)[C@H](O[Si](C)(C)C(C)(C)C)[C@@H]1O[Si](C)(C)C(C)(C)C`, the half-inhibitory concentration (IC50) in the assay with L1210 is 5.6 µg/mL (≈ 7.94 µM); in the assay with FM3A, 33 µg/mL (≈ 46.8 µM); in the assay on CCRF-CEM, 14 µg/mL (≈ 19.8 µM); with HeLa it was 3.4 µg/mL (≈ 4.82 µM).
In the case of `CCOC(=O)C[C@H]1[C@@H](O[Si](C)(C)C(C)(C)C)[C@H](n2cnc3c(NC(=O)Nc4ccccc4)ncnc32)O[C@@H]1CNC(=O)NC`, the inhibition is 47% in assay [1]; 31% in [2]; 40% in assay [3]; 38% in [4]; 37% in [5]; 35% in assay [6]. For the same compound, the inhibition was 33% in assay [7], 31% in assay [8], 31% in assay [9] and 34% in assay [10].
In the case of `CNC(=O)OC[C@H]1O[C@@H](n2cnc3c(NC(=O)Nc4ccc(OC)cc4)ncnc32)[C@H](O[Si](C)(C)C(C)(C)C)[C@@H]1O[Si](C)(C)C(C)(C)C`, the 50% inhibitory concentration (IC50) is > 200 µg/mL with L1210, > 200 µg/mL in the assay with FM3A, > 200 µg/mL in the assay with CCRF-CEM and ≥ 200 µg/mL in the assay on HeLa.
With `CCCCCCNC(=O)Nc1ncnc2c1ncn2[C@@H]1O[C@H](CNC(=O)NC)[C@@H](O[Si](C)(C)C(C)(C)C)[C@H]1O[Si](C)(C)C(C)(C)C`, the results for the IC50 in the assay on L1210, with CCRF-CEM and in the assay with HeLa were 74 µg/mL (≈ 109 µM), 68 µg/mL (≈ 100 µM) and 74 µg/mL (≈ 109 µM), respectively.
`CNC(=O)NC[C@H]1O[C@@H](n2cnc3c(NC(=O)Nc4ccc(OC)cc4)ncnc32)[C@H](O[Si](C)(C)C(C)(C)C)[C@@H]1O[Si](C)(C)C(C)(C)C`: the concentration for half-maximal inhibition (IC50) with L1210 came out at 3.8 µg/mL (≈ 5.42 µM); with FM3A, 5.8 µg/mL (≈ 8.27 µM); with CCRF-CEM, 5.2 µg/mL (≈ 7.42 µM); with HeLa, 2.6 µg/mL (≈ 3.71 µM).
In the case of `CNC(=O)OC[C@H]1O[C@@H](n2cnc3c(NC(=O)NCc4ccccc4)ncnc32)[C@H](O[Si](C)(C)C(C)(C)C)[C@@H]1O[Si](C)(C)C(C)(C)C`, the IC50 is 101 µg/mL (≈ 147 µM) in the assay with L1210, > 200 µg/mL in the assay on FM3A, > 200 µg/mL with CCRF-CEM and 23 µg/mL (≈ 33.5 µM) with HeLa.
Regarding `CNC(=O)NC[C@H]1O[C@@H](n2cnc3c(NC(=O)NC4CCCCC4)ncnc32)[C@H](O[Si](C)(C)C(C)(C)C)[C@@H]1O[Si](C)(C)C(C)(C)C`, the concentration for half-maximal inhibition (IC50) worked out at 20 µg/mL (≈ 29.5 µM) with L1210, 8.4 µg/mL (≈ 12.4 µM) in the assay with FM3A, 5.2 µg/mL (≈ 7.68 µM) in the assay with CCRF-CEM and 11 µg/mL (≈ 16.2 µM) in the assay on HeLa.
For `CNC(=O)OC[C@H]1O[C@@H](n2cnc3c(NC(=O)Nc4ccc(Cl)cc4)ncnc32)[C@H](O[Si](C)(C)C(C)(C)C)[C@@H]1O[Si](C)(C)C(C)(C)C` the same measures were > 200 µg/mL, > 200 µg/mL, > 200 µg/mL and > 200 µg/mL.
For `CNC(=O)OC[C@H]1O[C@@H](n2cnc3c(NC(=O)Nc4ccccc4)ncnc32)[C@H](O[Si](C)(C)C(C)(C)C)[C@@H]1O[Si](C)(C)C(C)(C)C` the same measures were 160 µg/mL (≈ 238 µM), > 200 µg/mL, > 200 µg/mL and ≥ 200 µg/mL.
On to `CNC(=O)OC[C@H]1O[C@@H](n2cnc3c(NC(=O)Nc4ccc([N+](=O)[O-])cc4)ncnc32)[C@H](O[Si](C)(C)C(C)(C)C)[C@@H]1O[Si](C)(C)C(C)(C)C`, for which the half-maximal inhibitory concentration (IC50) in the assay with L1210 is 7.7 µg/mL (≈ 10.7 µM); with FM3A, 24 µg/mL (≈ 33.5 µM); in the assay with CCRF-CEM, 15 µg/mL (≈ 20.9 µM); with HeLa, 1.5 µg/mL (≈ 2.09 µM).
For `CCCNC(=O)Nc1ncnc2c1ncn2[C@@H]1O[C@H](COC(=O)NC)[C@@H](O[Si](C)(C)C(C)(C)C)[C@H]1O[Si](C)(C)C(C)(C)C` the same measures were 18 µg/mL (≈ 28.2 µM), 23 µg/mL (≈ 36.1 µM), 59 µg/mL (≈ 92.5 µM) and 55 µg/mL (≈ 86.2 µM).
For `CNC(=O)OC[C@H]1O[C@@H](n2cnc3c(NC(=O)Nc4cccc(I)c4)ncnc32)[C@H](O[Si](C)(C)C(C)(C)C)[C@@H]1O[Si](C)(C)C(C)(C)C`, the half-maximal inhibitory concentration (IC50) in the assay on L1210, with FM3A, in the assay with CCRF-CEM and with HeLa was > 200 µg/mL throughout.
As for `CNC(=O)OC[C@H]1O[C@@H](n2cnc3c(NC(=O)NC4CCCCC4)ncnc32)[C@H](O[Si](C)(C)C(C)(C)C)[C@@H]1O[Si](C)(C)C(C)(C)C`, the half-maximal inhibitory concentration (IC50) in the assay on L1210 is 74 µg/mL (≈ 109 µM); in the assay with FM3A it was > 200 µg/mL; in the assay with CCRF-CEM, 175 µg/mL (≈ 258 µM); in the assay with HeLa it was 69 µg/mL (≈ 102 µM).
Turning to `CNC(=O)NC[C@H]1O[C@@H](n2cnc3c(NC(=O)Nc4ccc([N+](=O)[O-])cc4)ncnc32)[C@H](O[Si](C)(C)C(C)(C)C)[C@@H]1O[Si](C)(C)C(C)(C)C`, the IC50 is ≥ 200 µg/mL with L1210, > 200 µg/mL in the assay on FM3A, > 200 µg/mL with CCRF-CEM and > 200 µg/mL in the assay on HeLa.
`CCCCCCNC(=O)Nc1ncnc2c1ncn2[C@@H]1O[C@H](COC(=O)NC)[C@@H](O[Si](C)(C)C(C)(C)C)[C@H]1O[Si](C)(C)C(C)(C)C`: the IC50 in the assay with L1210 is > 200 µg/mL; in the assay with FM3A, > 200 µg/mL; with CCRF-CEM, 175 µg/mL (≈ 257 µM); with HeLa it was 88 µg/mL (≈ 129 µM).
For the compound `CNC(=O)NC[C@H]1O[C@@H](n2cnc3c(NC(=O)Nc4ccc(I)cc4)ncnc32)[C@H](O[Si](C)(C)C(C)(C)C)[C@@H]1O[Si](C)(C)C(C)(C)C`, the IC50 came out at 43 µg/mL (≈ 54 µM) with L1210, 68 µg/mL (≈ 85.3 µM) in the assay with CCRF-CEM and 18 µg/mL (≈ 22.6 µM) in the assay on HeLa.
As for `CNC(=O)OC[C@H]1O[C@@H](n2cnc3c(NC(=O)Nc4ccc(I)cc4)ncnc32)[C@H](O[Si](C)(C)C(C)(C)C)[C@@H]1O[Si](C)(C)C(C)(C)C`, the IC50 in the assay on L1210 is > 200 µg/mL; with FM3A, > 200 µg/mL; with CCRF-CEM it was ≥ 200 µg/mL; in the assay on HeLa, 143 µg/mL (≈ 179 µM).
Regarding `CCCNC(=O)Nc1ncnc2c1ncn2[C@@H]1O[C@H](CNC(=O)NC)[C@@H](O[Si](C)(C)C(C)(C)C)[C@H]1O[Si](C)(C)C(C)(C)C`, the IC50 worked out at 3.9 µg/mL (≈ 6.12 µM) in the assay with L1210, 4.7 µg/mL (≈ 7.38 µM) in the assay with FM3A, 4.4 µg/mL (≈ 6.91 µM) in the assay on CCRF-CEM and 3.3 µg/mL (≈ 5.18 µM) with HeLa.
In the case of `CNC(=O)NC[C@H]1O[C@@H](n2cnc3c(NC(=O)NCc4ccccc4)ncnc32)[C@H](O[Si](C)(C)C(C)(C)C)[C@@H]1O[Si](C)(C)C(C)(C)C`, the IC50 in the assay with L1210 was 4.6 µg/mL (≈ 6.72 µM); in the assay with FM3A, 9.2 µg/mL (≈ 13.4 µM); in the assay on CCRF-CEM, 8.3 µg/mL (≈ 12.1 µM); in the assay on HeLa, 3.8 µg/mL (≈ 5.55 µM).

For orientation: IC50 means the point on the concentration scale where inhibition reaches its midpoint. A lower IC50 goes with greater potency in that assay. The term inhibition denotes the drop in the measured response relative to a control, in per cent. Read a high inhibition as a strong effect.
